Reference: ChEMBL document CHEMBL1132465, “Design and synthesis of thrombin inhibitors: analogues of MD-805 with reduced stereogenicity and improved potency” (J Med Chem, 1999)

Assays:
Prothrombin [1] = target: Prothrombin (Bos taurus, UniProt P00735); assay: Inhibitory activity against bovine thrombin
Prothrombin [2] = target: T1, Prothrombin (Homo sapiens, UniProt P00734); assay: The compound was evaluated for the inhibitory activity against human thrombin
Summary of the method: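 Human thrombin (0.0625 U/mL final) in 0.05 M TRIS-HCl pH 8.4 with S-2238, started by enzyme. Absorbance slope at 405 nm was read over 30 s. A range-finding run at about 0.01–100 μM was followed by substrate at 3.125–100 μM with at least two inhibitor levels plus vehicle. DMSO was below 0.5%. Ki = [i]/(Kp/Km − 1) from double-reciprocal plots.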

[3] = The compound was evaluated for the dose to double the control plasma APTT value in the human plasma; type: functional
Summary of the method: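 Human blood was anticoagulated with one-tenth volume 3.8% trisodium citrate and centrifuged at 1300g for 20 min to give platelet-poor plasma. Plasma was spiked with compound at 0 to about 150 μM. It was activated 5 min at 37 °C with bovine cephalin (ellagic acid) reagent, and clotting was started with 20 mM CaCl2. Clot time was read on a coagulometer. Concentration doubling APTT was read from a concentration–APTT plot.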

Prothrombin [4] = target: T1, Prothrombin; assay: Inhibitory activity against human thrombin

CC1CNc2c(cccc2S(=O)(=O)NC(CCCN=C(N)N)C(=O)N2CCC(CCCl)CC2)C1 (configuration not stated) gave a Ki (Prothrombin [1]) of 0.019 µM, a Ki (Prothrombin [2]) of 0.011 µM and an IC200 [3] of 2.7 µM.
Compound CC1CNc2c(cccc2S(=O)(=O)NC(CCCN=C(N)N)C(=O)N2CCC(O)CC2)C1 (configuration not stated) has a Ki (Prothrombin [1]) of 5.18 µM.
CC1CNc2c(cccc2S(=O)(=O)NC(CCCN=C(N)N)C(=O)N2CCC[C@H]2CO)C1 (some centres not stated) gave a Ki (Prothrombin [1]) of 0.08 µM.
CC1CNc2c(cccc2S(=O)(=O)NC(CCCNC(=N)N)C(=O)N2CCC(CCCO)CC2)C1 (configuration not stated) showed a Ki (Prothrombin [1]) of 0.185 µM.
CC(C)(c1ccccc1)c1cccc(S(=O)(=O)NC(CCCNC(=N)N)C(=O)N2CCc3ccccc3C2)c1 (configuration not stated) showed a Ki (Prothrombin [1]) of 0.049 µM.
In the case of CC(C)(c1ccccc1)c1cccc(S(=O)(=O)NC(CCCN=C(N)N)C(=O)N2CCC[C@H]2CO)c1 (some centres not stated), the Ki (Prothrombin [1]) is reported as 2.9 µM.
Work on CC1CNc2c(cccc2S(=O)(=O)NC(CCCN=C(N)N)C(=O)N2CCCC(O)C2)C1 (configuration not stated) yielded a Ki (Prothrombin [1]) of 0.36 µM.
CC1CNc2c(cccc2S(=O)(=O)NC(CCCN=C(N)N)C(=O)N2CCC(CCO)CC2)C1 (configuration not stated) showed a Ki (Prothrombin [1]) of 0.052 µM.
With CC1CNc2c(cccc2S(=O)(=O)NC(CCCN=C(N)N)C(=O)N2CCC(CCNC(=O)CCC(=O)O)CC2)C1 (configuration not stated) the Ki (Prothrombin [1]) was 0.65 µM.
CC1CNc2c(cccc2S(=O)(=O)NC(CCCN=C(N)N)C(=O)N2CCC(CC(=O)O)CC2)C1 (configuration not stated) showed a Ki (Prothrombin [1]) of 2.6 µM.
CC1CNc2c(cccc2S(=O)(=O)NC(CCCNC(=N)N)C(=O)N2Cc3ccccc3CC2CO)C1 (configuration not stated) showed a Ki (Prothrombin [1]) of 0.89 µM.
Work on CC(=O)NCCC1CCN(C(=O)C(CCCN=C(N)N)NS(=O)(=O)c2cccc3c2NCC(C)(C)C3)CC1 (configuration not stated) yielded an IC200 [3] of 2.15 µM and a Ki (Prothrombin [4]) of 0.043 µM.
In the case of CC1CNc2c(cccc2S(=O)(=O)NC(CCCN=C(N)N)C(=O)N2CCC(CCCCCCC(=O)O)CC2)C1 (configuration not stated), the Ki (Prothrombin [1]) is reported as 1.98 µM.
In the case of CC1CNc2c(cccc2S(=O)(=O)NC(CCCN=C(N)N)C(=O)N2CCC(CCC(=O)O)CC2)C1 (configuration not stated), the Ki (Prothrombin [1]) is reported as 18.4 µM.
CC1CNc2c(cccc2S(=O)(=O)NC(CCCN=C(N)N)C(=O)N2CCC(CCOCCCC(=O)O)CC2)C1 (configuration not stated) showed a Ki (Prothrombin [1]) of 0.98 µM.
Compound CC1CNc2c(cccc2S(=O)(=O)NC(CCCN=C(N)N)C(=O)N2CCCC2)C1 (configuration not stated) has a Ki (Prothrombin [1]) of 0.795 µM.
With CC1CNc2c(cccc2S(=O)(=O)NC(CCCNC(=N)N)C(=O)N2CCC(CO)CC2)C1 (configuration not stated) the Ki (Prothrombin [1]) was 0.064 µM.
Compound CC1CNc2c(cccc2S(=O)(=O)NC(CCCNC(=N)N)C(=O)N2CCC[C@@H](CCO)C2)C1 (some centres not stated) has a Ki (Prothrombin [1]) of 1.35 µM.
Compound CC1CNc2c(cccc2S(=O)(=O)NC(CCCN=C(N)N)C(=O)N2CCCCC2CO)C1 (configuration not stated) has a Ki (Prothrombin [1]) of 0.064 µM.
